Reference: publication PMC3866226 (Molecular pharmaceutics, 2013)
Where “and” joins values, the source holds several entries; their conditions need not be identical. Equal entries are not always repeated. Entries after “also recorded” stand apart in the source; their conditions may differ. Bridge positions count the residues as written; N and C are the ends. Square brackets hold non-standard residues; d marks the D form. Peptide text beside a SMILES is read from it.

Tests used:
B16/F1 melanoma cells [1] = assay: Cellular internalization; assay type: cell-based, murine; conditions: after 20 min of incubation at 25 °C, acid wash pH 4.5, n=3
How it was run: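 Cells at 2.5×10^5/well were grown overnight at 37 °C and washed with binding medium (MEM, 25 mM HEPES pH 7.4, 0.2% BSA, 0.3 mM 1,10-phenanthroline). They were incubated at 25 °C with ~200,000 cpm HPLC-purified radiopeptide for 20–120 min (n=3). Membrane-bound activity was stripped with 40 mM sodium acetate pH 4.5/0.9% NaCl/0.2% BSA. Cells were lysed in 1 N NaOH for 5 min; both fractions were gamma-counted.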

B16/F1 melanoma cells [2] = assay: Cellular efflux; assay type: cell-based, murine; conditions: loaded 2 h at 25 °C, then 2 h of incubation in the culture medium
How it was run: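 B16/F1 cells were seeded at 2.5×10^5/well and grown overnight at 37 °C. They were loaded with radiopeptide for 2 h at 25 °C and rinsed twice with ice-cold PBS. Release into culture medium was then monitored. At 20, 40, 60, 90 and 120 min, surface-bound and intracellular radioactivity were collected separately and gamma-counted.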

[3] = Biodistribution in B16/F1 melanoma-bearing C57 mice; assay type: in vivo, mouse; conditions: female, C57, mouse, iv, 0.037 MBq, total radioactivity
How it was run: (§1)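 Female C57 mice bore subcutaneous right-flank tumours from 1×10^6 B16/F1 cells (~0.2 g at 10 days). Radiopeptide, 0.037 MBq in pH 7.4 saline, went in via tail vein. Groups of 4 were killed at 0.5, 2, 4 and 24 h; tumours and organs were weighed and gamma-counted. Blood was taken as 6.5% body weight. Blockade: co-injected 10 µg (6.1 nmol) unlabeled NDP-MSH, 2 h. Results as %ID/g or %ID, mean ± SD, n=4.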

[4] = tested on: B16/F1 melanoma-bearing C57 mice; assay: as above; assay type: in vivo, mouse
How it was run: as §1

[5] = tested on: B16/F1 melanoma-bearing C57 mice; assay: Effect of L-lysine co-injection on renal and tumor uptake; assay type: in vivo, mouse; conditions: 2 h post-injection, 15 mg L-lysine
How it was run: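 Groups of 4 tumour-bearing C57 mice received 0.037 MBq radiopeptide mixed with 15 mg L-lysine via injection. Mice were killed at 2 h, and tumours and organs were weighed and gamma-counted. Uptake with versus without L-lysine was compared by unpaired Student's t-test, significance p<0.05.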

[6] = tested on: B16/F1 melanoma-bearing C57 mice; assay: Urinary metabolites by radio-HPLC; assay type: in vivo, mouse; conditions: urine at 2 h post-injection of ~3.7 MBq via tail vein
[7] = tested on: B16/F1 melanoma-bearing C57 mice; assay: Melanoma imaging by small animal SPECT/CT; assay type: in vivo, mouse; conditions: 2 h post-injection of 7.4 MBq via tail vein

tissue uptake at 0.5 h ([3]; blood): 1.5 ± 0.52 %ID/g | tissue uptake at 2 h ([3]; blood): 0.49 ± 0.05 %ID/g | tissue uptake at 4 h ([3]; blood): 0.54 ± 0.45 %ID/g | tissue uptake at 24 h ([3]; blood): 0.07 ± 0.02 %ID/g | tissue uptake at 0.5 h ([3]; bone): 1.6 ± 0.73 %ID/g | tissue uptake at 2 h ([3]; bone): 0.57 ± 0.08 %ID/g | tissue uptake at 4 h ([3]; bone): 0.54 ± 0.28 %ID/g | tissue uptake at 24 h ([3]; bone): 0.47 ± 0.05 %ID/g | tissue uptake at 0.5 h ([3]; brain): 0.15 ± 0.05 %ID/g | tissue uptake at 2 h ([3]; brain): 0.04 ± 0.01 %ID/g | tissue uptake at 4 h ([3]; brain): 0.02 ± 0.01 %ID/g | tissue uptake at 24 h ([3]; brain): 0.03 ± 0.01 %ID/g | tissue uptake at 0.5 h ([3]; heart): 0.74 ± 0.43 %ID/g | tissue uptake at 2 h ([3]; heart): 0.26 ± 0.15 %ID/g | tissue uptake at 4 h ([3]; heart): 0.16 ± 0.03 %ID/g | tissue uptake at 24 h ([3]; heart): 0.1 ± 0.07 %ID/g | tissue uptake dose at 0.5 h ([3]; intestines): 1.36 ± 0.27 %ID | tissue uptake dose at 2 h ([3]; intestines): 1.59 ± 1.08 %ID | tissue uptake dose at 4 h ([3]; intestines): 0.95 ± 0.3 %ID | tissue uptake dose at 24 h ([3]; intestines): 0.44 ± 0.22 %ID | tissue uptake at 0.5 h ([3]; kidneys): 90.2 ± 15.4 %ID/g | tissue uptake at 2 h ([3]; kidneys): 94 ± 18.3 %ID/g | tissue uptake at 4 h ([3]; kidneys): 73.9 ± 3.73 %ID/g | tissue uptake at 24 h ([3]; kidneys): 44.3 ± 12.1 %ID/g | tissue uptake at 0.5 h ([3]; liver): 1.86 ± 0.17 %ID/g | tissue uptake at 2 h ([3]; liver): 1.4 ± 0.34 %ID/g | tissue uptake at 4 h ([3]; liver): 1.59 ± 0.13 %ID/g | tissue uptake at 24 h ([3]; liver): 1.21 ± 0.26 %ID/g | tissue uptake at 0.5 h ([3]; lung): 2.01 ± 0.97 %ID/g | tissue uptake at 2 h ([3]; lung): 0.87 ± 0.4 %ID/g | tissue uptake at 4 h ([3]; lung): 0.49 ± 0.43 %ID/g | tissue uptake at 24 h ([3]; lung): 0.19 ± 0.1 %ID/g | tissue uptake at 0.5 h ([3]; muscle): 11.2 ± 6.02 %ID/g | tissue uptake at 2 h ([3]; muscle): 0.17 ± 0.1 %ID/g | tissue uptake at 4 h ([3]; muscle): 0.1 ± 0.07 %ID/g | tissue uptake at 24 h ([3]; muscle): 0.26 ± 0.02 %ID/g | tissue uptake at 0.5 h ([3]; pancreas): 0.62 ± 0.25 %ID/g | tissue uptake at 2 h ([3]; pancreas): 0.1 ± 0.02 %ID/g | tissue uptake at 4 h ([3]; pancreas): 0.08 ± 0.08 %ID/g | tissue uptake at 24 h ([3]; pancreas): 0.18 ± 0.07 %ID/g | tissue uptake at 0.5 h ([3]; skin): 9.59 ± 0.62 %ID/g | tissue uptake at 2 h ([3]; skin): 0.69 ± 0.18 %ID/g | tissue uptake at 4 h ([3]; skin): 0.35 ± 0.08 %ID/g | tissue uptake at 24 h ([3]; skin): 0.42 ± 0.27 %ID/g | tissue uptake at 0.5 h ([3]; spleen): 0.82 ± 0.43 %ID/g | tissue uptake at 2 h ([3]; spleen): 0.4 ± 0.1 %ID/g | tissue uptake at 4 h ([3]; spleen): 0.5 ± 0.15 %ID/g | tissue uptake at 24 h ([3]; spleen): 0.34 ± 0.06 %ID/g | tissue uptake at 0.5 h ([3]; stomach): 1.92 ± 0.53 %ID/g | tissue uptake at 2 h ([3]; stomach): 1.21 ± 0.61 %ID/g | tissue uptake at 4 h ([3]; stomach): 0.96 ± 0.27 %ID/g | tissue uptake at 24 h ([3]; stomach): 0.4 ± 0.13 %ID/g | tissue to tissue ratio at 0.5 h ([3]; tumor / blood): 11.1 | tissue to tissue ratio at 2 h ([3]; tumor / blood): 34.9 | tissue to tissue ratio at 4 h ([3]; tumor / blood): 36.4 | tissue to tissue ratio at 24 h ([3]; tumor / blood): 126 | tissue to tissue ratio at 0.5 h ([3]; tumor / kidneys): 0.19 | tissue to tissue ratio at 2 h ([3]; tumor / kidneys): 0.18 | tissue to tissue ratio at 4 h ([3]; tumor / kidneys): 0.27 | tissue to tissue ratio at 24 h ([3]; tumor / kidneys): 0.2 | tissue to tissue ratio at 0.5 h ([3]; tumor / lung): 8.31 | tissue to tissue ratio at 2 h ([3]; tumor / lung): 19.7 | tissue to tissue ratio at 4 h ([3]; tumor / lung): 40.1 | tissue to tissue ratio at 24 h ([3]; tumor / lung): 46.4 | tissue uptake at 0.5 h ([3]; tumor): 16.7 ± 5.31 %ID/g | tissue uptake at 2 h ([3]; tumor): 17.1 ± 3.82 %ID/g | tissue uptake at 4 h ([3]; tumor): 19.6 ± 4.68 %ID/g | tissue uptake at 24 h ([3]; tumor): 8.81 ± 2.13 %ID/g | tissue to tissue ratio at 0.5 h ([3]; tumor/liver): 8.98 | tissue to tissue ratio at 2 h ([3]; tumor/liver): 12.2 | tissue to tissue ratio at 4 h ([3]; tumor/liver): 12.3 | tissue to tissue ratio at 24 h ([3]; tumor/liver): 7.28 | tissue to tissue ratio at 0.5 h ([3]; tumor/muscle): 1.48 | tissue to tissue ratio at 2 h ([3]; tumor/muscle): 101 | tissue to tissue ratio at 4 h ([3]; tumor/muscle): 196 | tissue to tissue ratio at 24 h ([3]; tumor/muscle): 33.9 | dose excreted at 0.5 h ([3]; urine): 44.5 ± 3.12% | dose excreted at 2 h ([3]; urine): 59.2 ± 9.65% | dose excreted at 4 h ([3]; urine): 67.5 ± 10% | dose excreted at 24 h ([3]; urine): 76.8 ± 8.21% | Renal uptake as % of the renal uptake of ^99mTc-RTD-Lys-(Arg^11)CCMSH ([4]; 0.5 h post-injection): 62% | Renal uptake as % of the renal uptake of ^99mTc-RTD-Lys-(Arg^11)CCMSH ([4]; 2 h post-injection): 70% | Uptake ratio Tumor/Blood ([4]; 2 h post-injection, NDP blockade): 2.75 | Renal uptake as % of the renal uptake of ^99mTc-RTD-Lys-(Arg^11)CCMSH ([4]; 4 h post-injection): 70% | Reduction of renal uptake by L-lysine co-injection ([5]; versus without L-lysine): 41% and 40–50% | Remained intact in the urine [6]: Approximately 70% | Transformed to a more hydrophobic compound in the urine [6]: 30%
Compound: CC(C)[C@H](NC(=O)[C@@H]1CCCN1C(=O)[C@H](CCCNC(=N)N)NC(=O)[C@H](CS)NC(=O)[C@H](Cc1c[nH]c2ccccc12)NC(=O)[C@H](CCCNC(=N)N)NC(=O)[C@@H](Cc1ccccc1)NC(=O)[C@H](Cc1c[nH]cn1)NC(=O)[C@H](CCC(=O)O)NC(=O)[C@H](CS)NC(=O)[C@H](CS)NC(=O)[C@H](CCCCN)NC(=O)[C@@H]1CC(=O)N[C@@H](CCCNC(=N)N)C(=O)N[C@@H](C(C)C)C(=O)N[C@@H](CC(=O)O)C(=O)N[C@H](Cc2ccc(O)cc2)C(=O)N1)C(N)=O [^99mTc-RVD-Lys-(Arg^11)CCMSH, metal not drawn] (RVD[dY]DKCCEH[dF]RWCRPV-NH2; lactam N-5)
Activity internalized in the cells (B16/F1 melanoma cells [1]): ~72% | Activity remained inside the cells (cellular efflux) (B16/F1 melanoma cells [2]): 70% | Effect of L-lysine co-injection on tumor uptake ([5]; p>0.05): didn't affect the tumor uptake; also recorded: without affecting their tumor uptake | Visualization of flank B16/F1 melanoma lesions by SPECT/CT [7]: clearly visualized
